Where “and” joins values, the source holds several entries; their conditions need not be identical. Equal entries are not always repeated. Entries after “also recorded” stand apart in the source; their conditions may differ.
How the values were obtained:
TPMT*6 (Y180F) [1] = molecular target: T1, TPMT*6 (Y180F) (Homo sapiens, UniProt P51580, Y180F); assay: ITC binding of SAM and ANS to TPMT*6
T1 sequence (P51580 1-245 Y180F): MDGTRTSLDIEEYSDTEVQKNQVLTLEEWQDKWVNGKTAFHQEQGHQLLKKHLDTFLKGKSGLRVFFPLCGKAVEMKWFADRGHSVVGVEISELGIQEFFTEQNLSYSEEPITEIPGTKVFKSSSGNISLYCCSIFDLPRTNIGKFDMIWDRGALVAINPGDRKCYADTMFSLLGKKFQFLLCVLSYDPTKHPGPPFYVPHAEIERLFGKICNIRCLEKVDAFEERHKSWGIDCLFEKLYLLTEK
Method in brief: (§1)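 Isothermal titration calorimetry at 25 °C (reference power 7 μcal s−1) of ~50 μM His-tag-cleaved recombinant human TPMT (residues 1–245; E. coli BL21-CodonPlus(DE3)-RIL; Ni-NTA and gel filtration). Thirteen injections per run, at least three runs per variant–ligand pair, fitted to a binding model.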

TPMTwt [2] = molecular target: T2, TPMTwt (Homo sapiens, UniProt P51580); assay: ITC binding of SAM and ANS to TPMTwt; conditions: dissociation constant, 25 °C
T2 sequence (P51580 1-245): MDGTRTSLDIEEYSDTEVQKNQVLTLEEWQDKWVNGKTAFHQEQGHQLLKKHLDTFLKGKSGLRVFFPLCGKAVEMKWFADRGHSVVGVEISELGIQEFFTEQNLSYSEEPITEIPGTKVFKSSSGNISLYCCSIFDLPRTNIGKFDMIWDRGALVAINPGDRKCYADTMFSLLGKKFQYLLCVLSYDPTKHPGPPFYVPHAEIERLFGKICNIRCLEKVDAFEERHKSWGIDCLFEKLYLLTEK
Method in brief: as §1

TPMTwt [3] = molecular target: T2, TPMTwt; assay: Thermal denaturation by CD at 222 nm in the presence of ligand, TPMTwt; assay type: binding
Method in brief: (§2)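 Far-UV CD thermal unfolding at 222 nm, 18 to 80 °C in 2° steps, 10 scans over 60 s per step. Sample was 3 μM purified recombinant TPMT in 20 mM potassium phosphate pH 7.3, 75 mM NaCl, 2% glycerol, 0.5 mM TCEP, 4 mm cuvette. Run without ligand, with 30 μM SAM, or with 60 μM ANS. Tm fitted from three independent measurements.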

TPMTwt [4] = molecular target: T2, TPMTwt; assay: Thermal denaturation monitored as ANS fluorescence emission at 475 nm, TPMTwt; assay type: binding; conditions: ANS emission at 475 nm, ANS in 20-fold molar excess (60 μM)
Method in brief: (§3)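 Scanned 18 to 80 °C in 2° steps. Excitation 360 nm, emission 400–600 nm. Tm taken from the relative change in maximum intensity at 475 nm, three independent measurements.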

TPMT*8 (R215H) [5] = molecular target: T3, TPMT*8 (R215H) (Homo sapiens, UniProt P51580, R215H); assay: Thermal denaturation by CD at 222 nm in the presence of ligand, TPMT*8; assay type: binding
T3 sequence (P51580 1-245 R215H): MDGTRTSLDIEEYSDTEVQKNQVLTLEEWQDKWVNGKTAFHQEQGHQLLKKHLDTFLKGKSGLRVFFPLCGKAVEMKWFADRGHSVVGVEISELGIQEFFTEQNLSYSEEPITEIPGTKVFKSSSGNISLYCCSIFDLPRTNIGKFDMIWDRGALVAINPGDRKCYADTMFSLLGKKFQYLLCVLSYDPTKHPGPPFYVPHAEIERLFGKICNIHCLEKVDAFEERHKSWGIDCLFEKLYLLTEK
Method in brief: as §2

TPMT*8 (R215H) [6] = molecular target: T3, TPMT*8 (R215H); assay: Thermal denaturation monitored as ANS fluorescence emission at 475 nm, TPMT*8; assay type: binding; conditions: ANS emission at 475 nm, ANS in 20-fold molar excess (60 μM)
Method in brief: as §3

TPMT*6 (Y180F) [7] = molecular target: T1, TPMT*6 (Y180F); assay: Thermal denaturation monitored as ANS fluorescence emission at 475 nm, TPMT*6; assay type: binding; conditions: ANS emission at 475 nm, ANS in 20-fold molar excess (60 μM)
Method in brief: as §3

TPMT*8 (R215H) [8] = molecular target: T3, TPMT*8 (R215H); assay: ITC binding of SAM and ANS to TPMT*8
Method in brief: as §1

TPMT = molecular target: T4, TPMT (Homo sapiens, UniProt P51580); assay: ANS and SAM binding to TPMT, all investigated variants; conditions: dissociation constant, ANS, ITC (fluorescence and ITC)
T4 sequence (P51580 1-245): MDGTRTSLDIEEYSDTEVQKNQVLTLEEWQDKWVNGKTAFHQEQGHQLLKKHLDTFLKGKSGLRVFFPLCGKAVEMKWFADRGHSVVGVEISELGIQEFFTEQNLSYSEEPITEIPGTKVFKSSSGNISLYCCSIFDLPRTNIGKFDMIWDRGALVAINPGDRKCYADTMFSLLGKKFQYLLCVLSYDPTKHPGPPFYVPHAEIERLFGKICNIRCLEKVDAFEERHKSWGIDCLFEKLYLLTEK
Method in brief: as §1

TPMT*6 (Y180F) [9] = molecular target: T1, TPMT*6 (Y180F); assay: Thermal denaturation by CD at 222 nm in the presence of ligand, TPMT*6; assay type: binding
Method in brief: as §2

[10] = Thermal denaturation of the TPMT variants by CD at 222 nm, no ligand; assay type: physicochemical, human; conditions: 3 μM protein, pH 7.3
Method in brief: as §2

[11] = TPMT enzyme activity on purified recombinant protein, 6-MP as substrate; assay type: biochemical, human; conditions: 6-MP as thiopurine substrate
Method in brief: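 Activity of purified recombinant TPMT measured as rate of 6-methyl-mercaptopurine formation from 6-MP, with 14C-labelled S-adenosyl-L-methionine as methyl donor, following an earlier published protocol.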

[12] = cited from earlier work
[13] = CD at 222 nm, ANS in 20-fold molar excess (60 μM), 3 μM protein
[14] = SAM in 10-fold molar excess (30 μM), 3 μM protein

## O=S(=O)(O)c1cccc2cccc(Nc3ccccc3)c12 [ANS, 8-anilinonaphthalene-1-sulfonic acid]
TPMT*6 (Y180F) [1]
  Kd: 187 ± 32 nM
TPMTwt [2]; ANS
  Kd: 219 ± 58 nM
TPMTwt [3]; [13]
  thermal melting temperature, +ANS: 53.8 °C and 53.8 ± 0.5 °C
TPMTwt [3]; CD at 222 nm, versus no ligand
  increase of Tm on addition of ANS: 7.4 °C
TPMTwt [4]
  thermal melting temperature, fluorescence, +ANS: 54.1 °C and 54.1 ± 0.5 °C
TPMT*8 (R215H) [5]; [13]
  thermal melting temperature, +ANS: 51.5 °C and 51.5 ± 0.4 °C
TPMT*8 (R215H) [5]; CD at 222 nm, versus no ligand
  increase of Tm on addition of ANS: 5.0 °C
TPMT*8 (R215H) [6]
  thermal melting temperature, fluorescence, +ANS: 54.1 °C and 54.1 ± 0.3 °C
TPMT*6 (Y180F) [7]
  thermal melting temperature, fluorescence, +ANS: 49.6 °C and 49.6 ± 0.4 °C
TPMT*8 (R215H) [8]
  Kd: 202 ± 11 nM
TPMT
  Kd: ~200 nM and 200 nM
TPMT*6 (Y180F) [9]; [13]
  thermal melting temperature, +ANS: 48.6 °C and 48.6 ± 0.7 °C
TPMT*6 (Y180F) [9]; CD at 222 nm, versus no ligand
  increase of Tm on addition of ANS: 7.2 °C

## C[S+](CC[C@H](N)C(=O)[O-])C[C@H]1O[C@@H](n2cnc3c(N)ncnc32)[C@H](O)[C@@H]1O (stereo partly shown) [SAM, S-adenosylmethionine]
TPMT*6 (Y180F) [1]
  Kd: 1800 ± 500 nM
TPMTwt [2]; SAM
  Kd: 2200 ± 700 nM
TPMTwt [3]; [14]
  thermal melting temperature, circular dichroism, +SAM: 46.8 ± 0.5 °C
TPMT*8 (R215H) [5]; [14]
  thermal melting temperature, circular dichroism, +SAM: 47.3 ± 0.3 °C
TPMT*8 (R215H) [8]
  Kd: 1500 ± 100 nM
TPMT*6 (Y180F) [9]; [14]
  thermal melting temperature, circular dichroism, +SAM: 40.5 ± 0.5 °C

B1: TPMT*6: naturally occurring TPMT variant, Y180F, purified recombinant protein (protein, UniProt P51580 1-245, looked up, variant Y180F)
Thiopurine S-methyltransferase: MDGTRTSLDIEEYSDTEVQKNQVLTLEEWQDKWVNGKTAFHQEQGHQLLKKHLDTFLKGKSGLRVFFPLCGKAVEMKWFADRGHSVVGVEISELGIQEFFTEQNLSYSEEPITEIPGTKVFKSSSGNISLYCCSIFDLPRTNIGKFDMIWDRGALVAINPGDRKCYADTMFSLLGKKFQFLLCVLSYDPTKHPGPPFYVPHAEIERLFGKICNIRCLEKVDAFEERHKSWGIDCLFEKLYLLTEK
[10]
  thermal melting temperature, circular dichroism, no ligand: 41.4 ± 1.1 °C
[11]
  in vitro enzyme functionality: fully functional; also recorded: normal functionality

B2: TPMTwt: recombinant wild-type human thiopurine S-methyltransferase (residues 1–245) (protein, UniProt P51580 1-245, looked up)
Thiopurine S-methyltransferase: MDGTRTSLDIEEYSDTEVQKNQVLTLEEWQDKWVNGKTAFHQEQGHQLLKKHLDTFLKGKSGLRVFFPLCGKAVEMKWFADRGHSVVGVEISELGIQEFFTEQNLSYSEEPITEIPGTKVFKSSSGNISLYCCSIFDLPRTNIGKFDMIWDRGALVAINPGDRKCYADTMFSLLGKKFQYLLCVLSYDPTKHPGPPFYVPHAEIERLFGKICNIRCLEKVDAFEERHKSWGIDCLFEKLYLLTEK
[10]
  thermal melting temperature, circular dichroism, no ligand: 46.4 ± 0.6 °C

B3: TPMT*8: naturally occurring TPMT variant, R215H, purified recombinant protein (protein, UniProt P51580 1-245, looked up, variant R215H)
Thiopurine S-methyltransferase: MDGTRTSLDIEEYSDTEVQKNQVLTLEEWQDKWVNGKTAFHQEQGHQLLKKHLDTFLKGKSGLRVFFPLCGKAVEMKWFADRGHSVVGVEISELGIQEFFTEQNLSYSEEPITEIPGTKVFKSSSGNISLYCCSIFDLPRTNIGKFDMIWDRGALVAINPGDRKCYADTMFSLLGKKFQYLLCVLSYDPTKHPGPPFYVPHAEIERLFGKICNIHCLEKVDAFEERHKSWGIDCLFEKLYLLTEK
[12]
  reported in vivo enzyme activity class: intermediate
[10]
  thermal melting temperature, circular dichroism, no ligand: 46.5 ± 0.4 °C
[11]
  in vitro enzyme functionality: fully functional; also recorded: normal functionality

Reference: paper PMC6044926 (ACS Omega, 2017)
